# The list is not random: actives were taken first. Their share in the collection is about 1.3%.
# Fam108B counter = counter-screen for RBBP9 inhibitors: inhibitors of mouse Fam108B. recombinant Fam108B, FP-Rh probe fluorescence polarization. inhibition, % at 9.51 µM. 300,000 compounds, 0.33% hits. AID 1947;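 active means inhibition above the screen mean inhibition plus 3 SD, computed separately per campaign, cut at about 18% in these data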;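 further: inhibitors lower polarization as less probe binds the enzyme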
# LYPLA1 counter = blocks human lysophospholipase 1, a PME1 counter-screen. O75608. recombinant LYPLA1, FP-Rh probe fluorescence polarization. inhibition, % at 5.9 µM. 320,000 compounds, 0.16% hits;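 active means inhibition above the mean of all tested compounds plus 3 SD, set per campaign, cut at about 14% in these data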;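 further: inhibitors block serine hydrolase probe labeling of LYPLA1 so polarization falls; 0% = enzyme with DMSO and 100% = wells lacking LYPLA1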
# LYPLA2 counter = blocks human lysophospholipase 2, a PME1 counter-screen | inhibition, % at 5.9 µM | 320,000 compounds, 0.38% hits | AID 2177 | recombinant LYPLA2, FP-Rh probe fluorescence polarization;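 active means inhibition above the screen-wide mean plus 3 SD, limit set per campaign, cut at about 26% in these data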;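 further: 0% = LYPLA2 with DMSO and 100% = wells lacking LYPLA2 enzyme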
# PME-1 inh = blocks human protein phosphatase methylesterase 1; Q9Y570; recombinant PME-1, FP-Rh probe fluorescence polarization; inhibition, % at 5.9 µM; 320,000 compounds, 0.53% hits; AID 2130;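 active means inhibition above the campaign mean of all compounds plus 3 SD, cut at about 26% in these data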;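 further: competitive labeling of PME-1 active site by serine hydrolase directed probe; 0% = PME-1 with DMSO and 100% = wells lacking PME-1 enzyme; inhibitors block probe labeling so polarization falls and inhibition rises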
# PAD4 inh = blocks human protein arginine deiminase 4; Q9UM07; recombinant PAD4, RCA probe fluorescence polarization; inhibition, % at 6.36 µM; 330,000 compounds, 0.41% hits;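 active means percent inhibition above a cutoff equal to the mean of all tested compounds plus 3 SD, cut at about 15% in these data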;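 further: 0% = PAD4 with RCA probe and DMSO and 100% = probe without PAD4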
# Target sequence (Q9UM07 whole entry, looked up): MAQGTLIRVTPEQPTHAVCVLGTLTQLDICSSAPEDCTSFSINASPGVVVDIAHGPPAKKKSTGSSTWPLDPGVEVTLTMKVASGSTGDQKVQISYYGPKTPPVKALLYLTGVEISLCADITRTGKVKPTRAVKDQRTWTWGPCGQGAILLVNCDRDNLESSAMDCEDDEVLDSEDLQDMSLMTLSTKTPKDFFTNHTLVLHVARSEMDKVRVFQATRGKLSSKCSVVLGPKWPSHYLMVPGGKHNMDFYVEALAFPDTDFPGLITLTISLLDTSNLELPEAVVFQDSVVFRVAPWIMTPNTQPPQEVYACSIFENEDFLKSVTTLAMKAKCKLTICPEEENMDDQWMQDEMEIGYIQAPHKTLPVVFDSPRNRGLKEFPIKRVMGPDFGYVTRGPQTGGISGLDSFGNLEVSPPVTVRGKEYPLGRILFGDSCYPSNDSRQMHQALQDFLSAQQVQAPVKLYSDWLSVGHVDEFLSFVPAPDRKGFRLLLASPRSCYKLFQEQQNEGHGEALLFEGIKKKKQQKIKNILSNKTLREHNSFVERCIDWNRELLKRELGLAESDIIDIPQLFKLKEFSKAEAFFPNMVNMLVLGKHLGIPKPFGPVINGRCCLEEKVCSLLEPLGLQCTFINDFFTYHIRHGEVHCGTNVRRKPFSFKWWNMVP
# RBBP9 inh = human RBBP9 hydrolase inhibition | O75884 | inhibition, % at 7.94 µM | 220,000 compounds, 0.2% hits | recombinant RBBP9, FP-Rh probe fluorescence polarization | AID 1515;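 active means inhibition above the campaign mean of all tested compounds plus 3 SD, cut at about 14% in these data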;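 further: plate controls were DMSO wells with RBBP9 for no effect and wells lacking RBBP9 protein for full effect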
#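 system = RBBP9 protein | input = RBBP9 at 2.5 µM in dispensed solution, before mixing | measured by = fluorescence polarization (mP), excitation 525 nm, emission 598 nm | incubation = enzyme-compound preincubation 30 min, then probe labeling 45 min, 25 °C | buffer or medium = Tris-NaCl-Pluronic buffer, pH 8.0 | compound = single dose 7.94 µM | also added = FP-Rh probe, 375 nM dispensing solution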
# Fam108b inh conf = confirmation of mouse Fam108b serine hydrolase inhibitors; recombinant Fam108b, FP-Rh probe fluorescence polarization; shares compounds with Fam108B counter; inhibition, % at 9.51 µM; 930 compounds, 44% hits;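 active means inhibition above a limit from the primary screen, the mean over all compounds plus 3 SD, cut at about 19% in these data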;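 further: 0% = median of active Fam108b wells and 100% = catalytically dead S170A mutant; inhibitors free the probe so polarization falls as inhibition rises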
# Fam108b inh = inhibits mouse Fam108b in gel-based ABPP | 260 compounds, 44% hits | inhibition, % at 20 µM | AID 588649 | shares compounds with Fam108B counter | recombinant Fam108b, fluorophosphonate probe; in the data active means inhibition above about 40%
# LYPLA1 conf = LYPLA1 (human) inhibition, confirmation counter-screen | shares compounds with LYPLA1 counter | recombinant LYPLA1, FP-Rh probe fluorescence polarization | inhibition, % at 5.9 µM | 480 compounds, 69% hits | AID 2233;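 active means mean inhibition across replicates above the hit cutoff set in the primary screen, cut at about 15% in these data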;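 further: loss of FP-Rh probe labeling of LYPLA1 seen as lower polarization; 0% = LYPLA1 with DMSO and 100% = wells lacking LYPLA1 enzyme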
# LYPLA2 confirm = counter-screen for PME1 inhibitors: confirmation of human LYPLA2 inhibitors. 1,100 compounds, 72% hits. recombinant LYPLA2, FP-Rh probe fluorescence polarization. inhibition, % at 5.9 µM. AID 2232. shares compounds with LYPLA2 counter;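 active means mean inhibition across replicates above the hit cutoff set in the primary screen, cut at about 26% in these data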;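 further: blocked labeling of the enzyme by serine hydrolase FP-Rh probe lowers polarization; 0% = enzyme with DMSO and 100% = wells lacking LYPLA2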
# Numbers without * were called inactive; . = no result given.
SMILES,Fam108B counter,LYPLA1 counter,LYPLA2 counter,PME-1 inh,PAD4 inh,RBBP9 inh,Fam108b inh conf,LYPLA1 conf,others
O=C(Nc1ccc(S(=O)(=O)Nc2nccs2)cc1)c1ccc(=O)[nH]c1,18*,-4,0,-19,3,-5,10,.,
CN(C(=O)CS(=O)(=O)c1cn(CC(=O)N2CCCC2)c2ccccc12)c1ccccc1,3,3,4,2,-7,.,.,.,
O=C(NNC(=O)c1cccnc1)NC1CCCCC1,3,-4,2,-5,-2,-4,.,.,
CCc1nnc(NC(=O)c2c(C)nn(-c3ccccc3)c2Cl)s1,-3,4,2,-1,1,-7,.,.,
O=C(O)CCCNc1cc(N2CCN(C(=O)c3ccco3)CC2)c2noc3c2c1C(=O)c1ccccc1-3,35*,18*,14,6,-7,.,41*,18*,Fam108b inh=75*
Brc1cccc(C2Nc3cccc4cccc(c34)N2)c1,22*,-1,6,17,0,.,0,.,
COc1ccc(N2CCN(C(=O)CCCCCn3c(=O)[nH]c4ccsc4c3=O)CC2)cc1,0,19*,27*,0,1,10,.,46*,LYPLA2 confirm=29*
Cc1nc(S/C(=C/c2ccc(-c3cc(Cl)ccc3C)o2)C(=O)O)n[nH]1,25*,26*,15,34*,0,6,18*,28*,
COc1cccc(-n2nnc3c(=O)n(CC(=O)N4CCCc5ccccc54)cnc32)c1,-4,0,3,1,-1,-4,.,.,
CCCCCCCCCCCCCCCC[n+]1ccc(/C=N/O)cc1,41*,15*,24,56*,6,40*,44*,20*,
N#Cc1ccccc1OCC(=O)OCC(=O)Nc1ccc2c(c1)OCO2,.,-5,-1,4,-9,.,.,.,
CSC1=NSC2=NC(=O)/C(=C\c3cccs3)C(=N)N12,7,-5,0,2,-4,-2,.,.,
CC(=O)c1sc(N/N=C\c2cccc(Br)c2)nc1C,4,7,4,23,-2,-4,.,.,
COCCNC(=S)N1CCN(C(=O)C(=O)Nc2ccc(C(=O)OC)cc2)CC1,2,-3,-4,-4,1,-3,.,.,
Cn1c(C(C#N)C2=C(Cl)C(=O)N(c3ccccc3)C2=O)nc2ccccc21 (stereo not drawn),25*,3,14,14,7,2,17,.,
COc1ccc(OCC(O)CN2CCC(CN3C(=O)c4cccc5cccc(c45)C3=O)CC2)cc1 (stereo not drawn),-3,20*,69*,-3,1,.,.,23*,LYPLA2 confirm=69*
O=C1CN(C(=S)NC(=O)c2ccccc2[N+](=O)[O-])CCN1,0,1,2,-4,3,.,.,.,
Cc1ccc(-n2c(C)cc(C(=O)COc3cccnc3[N+](=O)[O-])c2C)cc1,5,0,31*,-2,-6,4,.,.,LYPLA2 confirm=21
CC1=NN(c2ccccc2)C(=O)/C1=C/c1c(O)n(-c2ccc(F)c(Cl)c2)[nH]c1=O,67*,26*,14,68*,-2,3,65*,14,Fam108b inh=0
O=C(Nc1nc2cc3c(cc2s1)OCCO3)c1cccs1,-9,7,8,-52,-3,-4,.,.,
O=C(CSc1ccccn1)N1CCN(c2ncc(C(F)(F)F)cc2Cl)CC1,-2,5,-8,-3,1,0,.,.,
O=c1/c(=C\c2cc([N+](=O)[O-])cc([N+](=O)[O-])c2O)sc2nc3ccccc3n12,52*,16*,6,4,-19,-8,39*,-2,
O=C(NCCN1CCOCC1)c1ccncc1,4,1,8,-2,-3,-3,.,.,
CC1=NN(c2cccc(C(=O)O)c2)C(=O)/C1=C\C=C\c1ccco1,24*,1,-4,-7,6,2,29*,.,
CN(C)c1ccc(NC(=O)c2cccc(C(=O)Nc3ccc(N(C)C)cc3)n2)cc1,21*,7,2,-18,3,10,32*,.,Fam108b inh=35
SMILES,Fam108B counter,LYPLA1 counter,LYPLA2 counter,PME-1 inh,PAD4 inh,RBBP9 inh,Fam108b inh conf,LYPLA1 conf,others
O=C(Nc1ccc(-c2csc(Nc3ccc(Cl)cc3)n2)cc1)c1cc([N+](=O)[O-])cc(C(F)(F)F)c1,29*,-17,-9,9,1,.,-5,.,
Cc1ccc(-c2cc(C(=O)N(C)CC(=O)Nc3ccccc3Br)c3ccccc3n2)o1,0,0,0,2,1,.,.,.,
O=C(CSc1c(F)c(F)cc(F)c1F)Nc1ccc(C2SCCS2)cc1,137*,105*,132*,145*,0,1,150*,0,Fam108b inh=0;LYPLA2 confirm=0
CC(Oc1ccccc1)C(=O)N1CCC2(CC1)CC(=O)c1ccccc1O2 (stereo not drawn),-3,1,0,-1,3,.,.,.,
NS(=O)(=O)c1ccc(CNC(=S)Nc2ccc(F)c(Cl)c2)cc1,0,3,13,2,-2,-5,.,.,
O=C(Cc1ccccc1)N1CCC(c2nc(-c3ccc(F)cc3)no2)CC1,2,17*,5,4,-3,-1,.,7,
Cc1sc2ncnc(N/N=C/c3ccccc3O)c2c1C,19*,-4,0,17,-3,-10,0,.,
Cc1ccccc1C(=O)N1CC(=O)Nc2ccc(F)cc2C1c1ccc(F)cc1 (stereo not drawn),-3,-2,-1,11,4,.,.,.,
COC(=O)c1ccc(NC(=O)C(=O)N2CCN(C(=S)Nc3ccc(OC)cc3)CC2)cc1,3,-2,42*,-10,-3,6,.,.,LYPLA2 confirm=58*
NC1=NC(=Nc2cccc(S(N)(=O)=O)c2)c2ccccc21,0,-1,2,1,1,-5,.,.,
COc1ccc(Cl)cc1NC(=O)c1noc2c1CCCC2,-3,-2,0,0,-2,0,.,.,
Cc1cc(C)n2c(SC(C)C(=O)NC3(C#N)CCCCC3)nnc2n1 (stereo not drawn),.,0,0,-4,4,.,.,.,
CSC1=NSC2=NC(=O)/C(=C/c3coc4ccc(O)cc4c3=O)C(=N)N12,28*,-10,-10,-5,-24,-4,17,.,
O=C1/C(=C/c2cccc([N+](=O)[O-])c2)Oc2cc(O)ccc21,14,17*,10,4,3,.,.,15*,

# Screens from PubChem.
